Data from ChEMBL document CHEMBL1129050, “Correlation of anti-HIV potency with lipophilicity in a series of cosalane analogs having normal alkenyl and phosphodiester chains as cholestane replacements” (J Med Chem, 1996).

Tests used:
CEM-SS [1] = experiment: Effective concentration against HIV-1RF induced cytopathicity in CEM-SS cells; format: functional, cell-based; conditions: Homo sapiens
Method in brief: (§1)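 CEM-SS cells (5000/well) infected with thawed HIV-1 RF stock at MOI 0.01 in the presence of serially diluted compound (as ammonium salts); 37 °C, 5% CO₂, 6 days. Supernatant assayed for RT activity, p24 and/or infectious virus; cell protection from cytopathic effect read by XTT. EC₅₀ averaged from at least two determinations; compounds tested up to […].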

CEM-SS [2] = experiment: Cytotoxic concentration against mock-infected CEM-SS cells; format: functional, cell-based; conditions: Homo sapiens
Method in brief: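 Uninfected (mock-infected) CEM-SS cells, exponentially growing, seeded at 5000 cells/well with serially diluted compound (tested as ammonium salts) in complete medium; 37 °C, 5% CO₂, 6 days. Growth/viability by XTT assay; IC₅₀ = 50% cytotoxic concentration, averaged from at least two determinations.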

CEM-SS [3] = experiment: Effective concentration against HIV-1RF induced cytopathicity in CEM-SS cells; No antiviral uM; format: functional, cell-based, Homo sapiens; method in brief: as §1
CEM-SS [4] = experiment: Effective concentration against HIV-1RF induced cytopathicity in CEM-SS cells; No antiviral activity was observed at concentrations uM; format: functional, cell-based, Homo sapiens; method in brief: as §1

Row | Compound | EC50 (CEM-SS [1]) | EC50 (CEM-SS [3]) | EC50 (CEM-SS [4]) | IC50 (CEM-SS [2])
1 | CCCCCCCC/C=C\CCCCCCCCOP(=O)(O)OCCC=C(c1cc(Cl)c(O)c(C(=O)O)c1)c1cc(Cl)c(O)c(C(=O)O)c1 | 49 µM | – | – | 61.3 µM
2 | CCCCCCCCCCCCCCCCCCOP(=O)(O)OCCC=C(c1cc(Cl)c(O)c(C(=O)O)c1)c1cc(Cl)c(O)c(C(=O)O)c1 | – | Not Active | – | 74 µM
3 | CCCCCCCCCCCCCCCCOP(=O)(O)OCCC=C(c1cc(Cl)c(O)c(C(=O)O)c1)c1cc(Cl)c(O)c(C(=O)O)c1 | – | Not Active | – | 84 µM
4 | CCCCC/C=C\C/C=C\CCCCCCCCOP(=O)(O)OCCC=C(c1cc(Cl)c(O)c(C(=O)O)c1)c1cc(Cl)c(O)c(C(=O)O)c1 | 51.8 µM | – | – | 86 µM
5 | CC(C)CCCC(C)[C@H]1CC[C@H]2[C@@H]3CCC4C[C@@H](CCC=C(c5cc(Cl)c(O)c(C(=O)O)c5)c5cc(Cl)c(O)c(C(=O)O)c5)CC[C@]4(C)[C@H]3CC[C@]12C (some centres undefined) | 3 µM | – | – | > 300 µM
6 | CCCCCCCCCCCCCCOP(=O)(O)OCCC=C(c1cc(Cl)c(O)c(C(=O)O)c1)c1cc(Cl)c(O)c(C(=O)O)c1 | – | Not Active | – | 101 µM
7 | CCCCCCCCCCCCCCCCCCCCCCCCCCCCCC=C(c1cc(Cl)c(O)c(C(=O)O)c1)c1cc(Cl)c(O)c(C(=O)O)c1 | 13.1 µM | – | – | > 220 µM

The next lines start with results.

Row | EC50 (CEM-SS [1]) | EC50 (CEM-SS [3]) | EC50 (CEM-SS [4]) | Compound | IC50 (CEM-SS [2])
8 | – | Not Active | – | O=C(O)c1cc(C(=CCC23CC4CC(CC(C4)C2)C3)c2cc(Cl)c(O)c(C(=O)O)c2)cc(Cl)c1O | 105 µM
9 | – | – | Not Active | CCCCCC=C(c1cc(Cl)c(O)c(C(=O)O)c1)c1cc(Cl)c(O)c(C(=O)O)c1 | > 95 µM
10 | 329 µM | – | – | O=C(O)c1cc(Cc2cc(Cl)c(O)c(C(=O)O)c2)cc(Cl)c1O | > 364 µM
11 | 19.8 µM | – | – | CCCCCCCCCCCCCCCC=C(c1cc(Cl)c(O)c(C(=O)O)c1)c1cc(Cl)c(O)c(C(=O)O)c1 | > 35 µM
12 | 43.2 µM | – | – | CCCCCCCCCC=C(c1cc(Cl)c(O)c(C(=O)O)c1)c1cc(Cl)c(O)c(C(=O)O)c1 | > 49 µM
